Source: ChEMBL document CHEMBL1667819, “Aminopyridinecarboxamide-based inhaled IKK-2 inhibitors for asthma and COPD: Structure-activity relationship” (Bioorg Med Chem, 2011)

How the values were obtained:
[1] = Half life in human liver microsomes
[2] = target: T1, Inhibitor of nuclear factor kappa-B kinase subunit beta (Homo sapiens, UniProt O14920); experiment: Inhibition of human recombinant IKK2
T1 sequence (O14920 whole entry): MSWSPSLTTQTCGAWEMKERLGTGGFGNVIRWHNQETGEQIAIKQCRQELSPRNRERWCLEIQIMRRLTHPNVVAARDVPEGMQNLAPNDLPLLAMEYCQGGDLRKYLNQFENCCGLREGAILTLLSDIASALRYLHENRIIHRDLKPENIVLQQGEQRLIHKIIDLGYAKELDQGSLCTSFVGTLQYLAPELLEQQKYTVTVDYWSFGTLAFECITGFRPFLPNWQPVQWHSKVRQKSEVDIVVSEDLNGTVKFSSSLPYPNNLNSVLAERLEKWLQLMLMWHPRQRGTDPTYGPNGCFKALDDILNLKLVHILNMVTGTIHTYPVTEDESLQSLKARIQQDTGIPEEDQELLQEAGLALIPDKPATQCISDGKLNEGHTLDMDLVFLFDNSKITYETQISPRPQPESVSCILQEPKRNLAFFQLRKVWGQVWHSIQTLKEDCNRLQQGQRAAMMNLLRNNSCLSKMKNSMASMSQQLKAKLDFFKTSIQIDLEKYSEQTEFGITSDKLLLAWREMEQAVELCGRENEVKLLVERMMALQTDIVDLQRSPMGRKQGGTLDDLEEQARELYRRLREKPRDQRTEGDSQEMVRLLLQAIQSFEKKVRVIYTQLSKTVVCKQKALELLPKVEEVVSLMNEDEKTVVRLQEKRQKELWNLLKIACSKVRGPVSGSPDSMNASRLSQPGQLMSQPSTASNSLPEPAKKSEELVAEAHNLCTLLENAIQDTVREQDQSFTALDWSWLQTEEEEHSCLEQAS

[3] = target: T2, Inhibitor of nuclear factor kappa-B kinase subunit beta (Homo sapiens) (UniProt O14920); experiment: Binding affinity to human IKK2 in PBMC assessed as half life by cell-based assay
T2 sequence (whole entry): T1 sequence (O14920 whole entry)
Procedure, shortened: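 Cryopreserved PBMC were thawed and plated, then exposed to compound for 1 h. Compound was removed by four spin-and-aspirate washes, and an unwashed plate served as control. Loss of inhibition after washout gave the cellular half-life.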

[4] = target: Voltage-gated inwardly rectifying potassium channel KCNH2 (Homo sapiens, UniProt Q12809); experiment: Displacement of dofetilide from human ERG transfected in HEK293 cells by fluorescence polarization assay
Sequence of Voltage-gated inwardly rectifying potassium channel KCNH2 (Q12809 whole entry): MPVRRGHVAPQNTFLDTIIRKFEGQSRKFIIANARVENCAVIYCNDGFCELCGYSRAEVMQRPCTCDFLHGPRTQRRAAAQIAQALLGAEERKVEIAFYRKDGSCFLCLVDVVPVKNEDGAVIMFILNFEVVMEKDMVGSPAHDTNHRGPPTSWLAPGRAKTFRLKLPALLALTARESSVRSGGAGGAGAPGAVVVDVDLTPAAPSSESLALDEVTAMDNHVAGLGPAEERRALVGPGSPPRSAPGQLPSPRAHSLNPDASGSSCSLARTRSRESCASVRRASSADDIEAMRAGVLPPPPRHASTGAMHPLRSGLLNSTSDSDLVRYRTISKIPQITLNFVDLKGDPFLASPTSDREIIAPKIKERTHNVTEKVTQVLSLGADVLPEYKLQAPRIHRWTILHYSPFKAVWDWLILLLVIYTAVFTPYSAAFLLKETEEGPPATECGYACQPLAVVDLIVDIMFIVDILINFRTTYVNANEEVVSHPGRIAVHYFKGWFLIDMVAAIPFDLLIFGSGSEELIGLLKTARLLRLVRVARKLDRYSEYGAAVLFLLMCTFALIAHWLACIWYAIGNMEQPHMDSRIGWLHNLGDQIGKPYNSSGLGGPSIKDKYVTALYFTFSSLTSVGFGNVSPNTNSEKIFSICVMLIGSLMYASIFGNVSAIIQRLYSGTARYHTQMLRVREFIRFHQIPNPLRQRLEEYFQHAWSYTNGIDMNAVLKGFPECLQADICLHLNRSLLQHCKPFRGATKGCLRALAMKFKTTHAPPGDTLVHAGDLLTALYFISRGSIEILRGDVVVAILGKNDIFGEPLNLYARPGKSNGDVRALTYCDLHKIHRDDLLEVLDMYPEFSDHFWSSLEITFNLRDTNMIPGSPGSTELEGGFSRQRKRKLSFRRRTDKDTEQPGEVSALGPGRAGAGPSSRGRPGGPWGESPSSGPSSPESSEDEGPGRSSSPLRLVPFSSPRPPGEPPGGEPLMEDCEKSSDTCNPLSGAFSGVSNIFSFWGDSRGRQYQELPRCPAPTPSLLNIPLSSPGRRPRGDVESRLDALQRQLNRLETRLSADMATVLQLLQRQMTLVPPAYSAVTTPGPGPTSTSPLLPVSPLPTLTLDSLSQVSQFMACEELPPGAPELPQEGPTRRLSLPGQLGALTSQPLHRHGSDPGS
Procedure, shortened: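 Competition binding used membranes from HEK-293 cells transfected with hERG. Test compound competed with Cy3B-tagged N-desmethyl dofetilide for channel binding, with fluorescence polarization read-out. Values are given as % of effect.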

[5] = target: T2, Inhibitor of nuclear factor kappa-B kinase subunit beta (Homo sapiens); experiment: Binding affinity to human recombinant IKK2 assessed as half life
PBMC = experiment: Inhibition of LPS-stimulated TNFalpha release in human PBMC; assay type: functional, cell-based
Procedure, shortened: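 PBMC were Ficoll-isolated from heparinized blood of healthy donors and plated at 2.5 × 10⁵ cells/well in RPMI 1640 with 5% FBS and penicillin–streptomycin. Cells were preincubated with compound for 1 h, then stimulated with LPS (20 ng/ml) for 16 h. Supernatant TNFα was measured by ELISA, and IC50 is the mean of ≥3 experiments.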

| Structure (SMILES) | half-life ([1]; liver microsomes) [h] | IC50 [2] [nM] | T1/2 [3] [h] | T1/2 [5] [h] | half-life ([1]; microsomes) [h] | inhibition (INH) [4] [%] | IC50 (PBMC) [nM] |
| --- | --- | --- | --- | --- | --- | --- | --- |
| CSCCNC(=O)Cn1cc(CN2CCN(c3cc(C(=O)Nc4ccc5c(c4)-c4c(c(C(N)=O)nn4-c4ccc(F)cc4)CC5)c(Cl)cn3)CC2)cn1 | 0.05 | 2.5 | 4 | 4 |  | 98 | 10 |
| CNC(=O)Cn1cc(CN2CCN(c3cc(C(=O)Nc4ccc5c(c4)-c4c(c(C(N)=O)nn4-c4ccc(F)cc4)CC5)c(Cl)cn3)CC2)cn1 | 0.217 | 1.4 | > 4 | 6 |  | 57 | 15 |
| C[C@H]1CN(c2cc(C(=O)Nc3ccc4c(c3)-c3c(c(C(N)=O)nn3-c3ccc(F)cc3)CC4)c(Cl)cn2)CCN1Cc1cnn(C)c1 |  | 3.5 |  | 6 |  |  | 9 |
| NC(=O)c1nn(-c2ccc(F)cc2)c2c1CCc1ccc(NC(=O)c3cc(N4CCN(Cc5cnn(CC(=O)N(CCO)CCO)c5)CC4)ncc3Cl)cc1-2 |  | 10.2 | > 4 | 4 |  | -1 | 474 |
| CN(C)CCCn1cc(CN2CCN(c3cc(C(=O)Nc4ccc5c(c4)-c4c(c(C(N)=O)nn4-c4ccc(F)cc4)CC5)c(Cl)cn3)CC2)cn1 | 0.183 | 3.7 | > 4 | 4 |  | 42 | 12 |
| CN1CCN(c2cc(C(=O)Nc3ccc4c(c3)-c3c(c(C(N)=O)nn3-c3ccc(F)cc3)CC4)c(Cl)cn2)CC1 |  | 1.6 |  | 3 |  |  | 39 |
| NC(=O)c1nn(-c2ccc(F)cc2)c2c1CCc1ccc(NC(=O)c3cc(N4CCN(Cc5cnn(CC(=O)NCCO)c5)CC4)ncc3Cl)cc1-2 |  | 1 | < 4 | 5 | 2 | 12 | 9 |
| Cc1c(CN2CCN(c3cc(C(=O)Nc4ccc5c(c4)-c4c(c(C(N)=O)nn4-c4ccc(F)cc4)CC5)c(Cl)cn3)CC2)cnn1C |  | 2.8 |  | 8 |  |  | 67 |
| Cn1cc(CN2CCN(c3cc(C(=O)Nc4ccc5c(c4)-c4c(c(C(N)=O)nn4-c4ccc(F)cc4)CC5)c(Cl)cn3)CC2C(=O)O)cn1 (centres undefined) |  | 3.9 |  | 0.3 |  |  | 432 |
| CCn1cc(CN2CCN(c3cc(C(=O)Nc4ccc5c(c4)-c4c(c(C(N)=O)nn4-c4ccc(F)cc4)CC5)c(Cl)cn3)CC2)cn1 |  | 4.2 |  | > 8 |  |  | 102 |
| CN(C)C(=O)Cn1cc(CN2CCN(c3cc(C(=O)Nc4ccc5c(c4)-c4c(c(C(N)=O)nn4-c4ccc(F)cc4)CC5)c(Cl)cn3)CC2)cn1 | 0.133 | 2.3 | < 4 | 5 |  | 50 | 13 |
| CN1CCN(c2cc(C(=O)Nc3ccc4c(c3)-c3c(c(C(N)=O)nn3-c3ccc(O)c(Cl)c3)CC4)c(Cl)cn2)CC1 |  | 2.8 |  | 1 |  |  | 46 |
| Cc1ccc(-n2nc(C(N)=O)c3c2-c2cc(NC(=O)c4cc(N5CCN(C)CC5)ncc4Cl)ccc2CC3)cc1 |  | 14 |  |  |  |  | 38 |
| CN1CCN(c2cc(C(=O)Nc3ccc4c(c3)-c3c(c(C(N)=O)nn3-c3cccc(F)c3)CC4)c(Cl)cn2)CC1 |  | 4.8 |  | 2 |  |  | 14 |
| CN1CCN(c2cc(C(=O)Nc3ccc4c(c3)-c3c(c(C(N)=O)nn3-c3ccc(Cl)c(O)c3)CC4)c(Cl)cn2)CC1 |  | 2.2 |  | 1 |  |  |  |

The next lines start with results.

| half-life ([1]; liver microsomes) [h] | IC50 [2] [nM] | T1/2 [3] [h] | T1/2 [5] [h] | half-life ([1]; microsomes) [h] | Structure (SMILES) | inhibition (INH) [4] [%] | IC50 (PBMC) [nM] |
| --- | --- | --- | --- | --- | --- | --- | --- |
|  | 4.3 |  | 8 |  | Cc1nn(C)cc1CN1CCN(c2cc(C(=O)Nc3ccc4c(c3)-c3c(c(C(N)=O)nn3-c3ccc(F)cc3)CC4)c(Cl)cn2)CC1 |  | 118 |
|  | 10 |  |  |  | CN1CCN(c2cc(C(=O)Nc3ccc4c(c3)-c3c(c(C(N)=O)nn3-c3ccc(F)c(F)c3)CC4)c(Cl)cn2)CC1 |  | 65 |
| 0.283 | 3 |  | 4 |  | Cn1cc(CN2CCN(c3cc(C(=O)Nc4ccc5c(c4)-c4c(c(C(N)=O)nn4-c4ccc(F)cc4)CC5)c(Cl)cn3)CC2)cn1 | 91 | 11 |
|  | 0.6 |  | 0.1 |  | COCCNc1cc(C(=O)Nc2ccc3c(c2)-c2c(c(C(N)=O)nn2-c2ccc(F)cc2)CC3)c(Cl)cn1 |  | 134 |
|  | 1.9 |  | 0.6 |  | COCCN1CCN(c2cc(C(=O)Nc3ccc4c(c3)-c3c(c(C(N)=O)nn3-c3ccc(F)cc3)CC4)c(Cl)cn2)CC1 |  | 8 |
|  | 0.5 |  | 4.2 |  | Cn1cc(CN2CCN(c3cc(C(=O)Nc4ccc5c(c4)-c4c(c(C(N)=O)nn4-c4ccc(F)cc4)CC5)c(Cl)cn3)C(C(=O)O)C2)cn1 (centres undefined) |  | 529 |
|  | 1.9 |  | 3 | 0.133 | NC(=O)c1nn(-c2ccc(F)cc2)c2c1CCc1ccc(NC(=O)c3cc(N4CCN(Cc5cn[nH]c5)CC4)ncc3Cl)cc1-2 | 78 | 16 |
|  | 1.3 | > 4 | 4 |  | COCCOC(=O)Cn1cc(CN2CCN(c3cc(C(=O)Nc4ccc5c(c4)-c4c(c(C(N)=O)nn4-c4ccc(F)cc4)CC5)c(Cl)cn3)CC2)cn1 | 66 | 9 |
| 0.1 | 7.6 | > 4 | 5 |  | N#CCCn1cc(CN2CCN(c3cc(C(=O)Nc4ccc5c(c4)-c4c(c(C(N)=O)nn4-c4ccc(F)cc4)CC5)c(Cl)cn3)CC2)cn1 | 98 | 9 |
|  | 2 |  | 5 |  | CC(C)NC(=O)Cn1cc(CN2CCN(c3cc(C(=O)Nc4ccc5c(c4)-c4c(c(C(N)=O)nn4-c4ccc(F)cc4)CC5)c(Cl)cn3)CC2)cn1 | 94 | 36 |
|  | 1.1 |  | 6 |  | COC(=O)Cn1cc(CN2CCN(c3cc(C(=O)Nc4ccc5c(c4)-c4c(c(C(N)=O)nn4-c4ccc(F)cc4)CC5)c(Cl)cn3)CC2)cn1 | 24 | 54 |
| 0.05 | 6.6 | < 4 | 4 |  | COCCOCCCn1cc(CN2CCN(c3cc(C(=O)Nc4ccc5c(c4)-c4c(c(C(N)=O)nn4-c4ccc(F)cc4)CC5)c(Cl)cn3)CC2)cn1 | 69 | 21 |
|  | 0.6 |  | 0.1 |  | NC(=O)c1nn(-c2ccc(F)cc2)c2c1CCc1ccc(NC(=O)c3cc(N4CCC(O)CC4)ncc3Cl)cc1-2 |  | 15 |
| 2 | 0.5 |  |  |  | NC(=O)c1nn(-c2ccc(F)cc2)c2c1CCc1ccc(NC(=O)c3cc(N4CCN(Cc5cnn(CC(=O)O)c5)CC4)ncc3Cl)cc1-2 | 29 | 221 |
| 0.967 | 0.9 | < 4 | 5 |  | NC(=O)Cn1cc(CN2CCN(c3cc(C(=O)Nc4ccc5c(c4)-c4c(c(C(N)=O)nn4-c4ccc(F)cc4)CC5)c(Cl)cn3)CC2)cn1 | 38 | 7 |
|  | 6.1 |  |  |  | COc1ccc(-n2nc(C(N)=O)c3c2-c2cc(NC(=O)c4cc(N5CCN(C)CC5)ncc4Cl)ccc2CC3)cc1 |  | 33 |
|  | 3.3 |  | 6 | 0.6 | CN(C)CCCNC(=O)Cn1cc(CN2CCN(c3cc(C(=O)Nc4ccc5c(c4)-c4c(c(C(N)=O)nn4-c4ccc(F)cc4)CC5)c(Cl)cn3)CC2)cn1 | 34 | 26 |
|  | 1.2 |  | 1 |  | CN1CCN(c2cc(C(=O)Nc3ccc4c(c3)-c3c(c(C(N)=O)nn3-c3cccc(O)c3)CC4)c(Cl)cn2)CC1 |  | 89 |
|  | 3.5 |  | 1 |  | CN1CCN(c2cc(C(=O)Nc3ccc4c(c3)-c3c(c(C(N)=O)nn3-c3ccc(O)cc3)CC4)c(Cl)cn2)CC1 |  | 75 |
|  |  |  | 3 | 0.233 | Cn1cc(CN2CCN(c3cc(C(=O)Nc4ccc5c(c4)-c4c(c(C(N)=O)nn4-c4cccc(F)c4)CC5)c(Cl)cn3)CC2)cn1 | 83 | 14 |
